Drawing on ChEMBL document CHEMBL2380291, “Synthesis, 18F-radiolabeling, and in vivo biodistribution studies of N-fluorohydroxybutyl isatin sulfonamides using positron emission tomography” (J Med Chem, 2013), this text covers IC50, inhibition and Drug uptake for seven compounds.

Data set [1] concerns the target T1, Caspase-3 (Homo sapiens, UniProt P42574).
T1 sequence (P42574 whole entry): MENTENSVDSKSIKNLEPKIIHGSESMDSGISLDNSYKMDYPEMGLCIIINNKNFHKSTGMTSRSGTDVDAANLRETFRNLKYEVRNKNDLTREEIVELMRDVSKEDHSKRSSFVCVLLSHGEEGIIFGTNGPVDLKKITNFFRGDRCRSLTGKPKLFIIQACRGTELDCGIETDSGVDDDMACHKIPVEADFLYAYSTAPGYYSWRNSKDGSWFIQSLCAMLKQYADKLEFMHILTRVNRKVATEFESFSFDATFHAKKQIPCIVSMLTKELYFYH
As to the kind of experiment: Inhibition of human recombinant caspase-3 assessed as Ac-DEVD-AMC conversion to 7-amino-4-methylcoumarin incubated for 10 mins prior to substrate addition measured after 10 mins by spectrophotometric analysis. Summed up:
(§1)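 Recombinant caspase diluted to 0.5 unit per assay (500 pmol substrate converted in 60 min), preincubated 10 min at 37 °C in reaction buffer with inhibitor in DMSO at single final concentrations spanning 5 pM to 500 μM. Peptide substrate then added (final 10 μM) and reacted 10 min. IC50 obtained by nonlinear regression.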

Data set [2] has as its target T2, Caspase-6 (Homo sapiens) (UniProt P55212).
T2 sequence (whole entry): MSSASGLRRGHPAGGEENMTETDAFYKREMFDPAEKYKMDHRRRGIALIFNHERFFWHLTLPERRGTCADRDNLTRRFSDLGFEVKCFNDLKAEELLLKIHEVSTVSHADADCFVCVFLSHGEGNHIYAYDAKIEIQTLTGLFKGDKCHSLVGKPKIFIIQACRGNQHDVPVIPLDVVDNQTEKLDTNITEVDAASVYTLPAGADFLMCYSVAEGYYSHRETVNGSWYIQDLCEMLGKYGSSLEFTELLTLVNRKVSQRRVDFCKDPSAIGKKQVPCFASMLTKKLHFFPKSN
Briefly: Inhibition of human recombinant caspase-6 assessed as Ac-VEID-AMC conversion to 7-amino-4-methylcoumarin incubated for 10 mins prior to substrate addition measured after 10 mins by spectrophotometric analysis. The method in brief: as §1

The target of data set [3] is T3, Caspase-1 (Homo sapiens) (UniProt P29466).
T3 sequence (whole entry): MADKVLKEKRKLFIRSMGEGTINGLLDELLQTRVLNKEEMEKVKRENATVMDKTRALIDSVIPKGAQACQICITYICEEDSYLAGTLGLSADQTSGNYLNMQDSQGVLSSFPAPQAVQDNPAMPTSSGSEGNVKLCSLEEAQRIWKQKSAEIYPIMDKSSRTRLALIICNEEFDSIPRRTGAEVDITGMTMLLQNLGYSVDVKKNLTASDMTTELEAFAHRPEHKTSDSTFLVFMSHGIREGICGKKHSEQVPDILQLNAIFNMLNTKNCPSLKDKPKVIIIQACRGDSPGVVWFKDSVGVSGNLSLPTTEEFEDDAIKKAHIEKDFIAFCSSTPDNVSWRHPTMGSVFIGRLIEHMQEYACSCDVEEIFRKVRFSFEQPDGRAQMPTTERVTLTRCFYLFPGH
Briefly: Inhibition of human recombinant caspase-1 assessed as Ac-YVAD-AMC conversion to 7-amino-4-methylcoumarin incubated for 10 mins prior to substrate addition measured after 10 mins by spectrophotometric analysis. The method in brief:
as §1

The target of data set [4] is T4, Caspase-7 (Homo sapiens, UniProt P55210).
T4 sequence (P55210 whole entry): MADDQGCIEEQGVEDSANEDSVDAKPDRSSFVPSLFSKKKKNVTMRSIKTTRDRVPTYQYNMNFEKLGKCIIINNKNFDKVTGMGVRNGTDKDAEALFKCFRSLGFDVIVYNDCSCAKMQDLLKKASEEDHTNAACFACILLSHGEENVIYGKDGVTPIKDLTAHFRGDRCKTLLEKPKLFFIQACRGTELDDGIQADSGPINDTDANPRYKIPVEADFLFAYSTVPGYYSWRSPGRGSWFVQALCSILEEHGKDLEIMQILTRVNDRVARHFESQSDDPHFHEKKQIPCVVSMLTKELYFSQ
Briefly: Inhibition of human recombinant caspase-7 assessed as Ac-DEVD-AMC conversion to 7-amino-4-methylcoumarin incubated for 10 mins prior to substrate addition measured after 10 mins by spectrophotometric analysis. Summed up: as §1

Data set [5] has as its system Lung. As to the kind of experiment: Biodistribution in mouse lung at 9.8 MBq, iv after 36 seconds by PET/CT analysis. To be noted: in vivo, 0.01 h. The format is ADME, organism-based. Summed up:
(§2)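 Wild-type mice given tracer by tail vein injection through a pump-driven saline flush (300 μL/min) while PET list-mode acquisition started. CT-defined 3D volumes of interest over organs transferred to coregistered PET data. Uptake expressed as percentage injected dose: counts per mL in VOI divided by total counts in mouse, times 100% ID/mL.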

Data set [6] relates to Liver. Briefly: Biodistribution in mouse liver at 9.8 MBq, iv after 6 mins by PET/CT analysis. The format is ADME, organism-based. The note with it: in vivo, 0.1 h. Summed up:
as §2

For data set [7], the system named is Kidney. As to the kind of experiment: Biodistribution in mouse kidney at 9.8 MBq, iv after 6 mins by PET/CT analysis. The format is ADME, organism-based. To be noted: in vivo, 0.1 h. Summed up:
as §2

For data set [8], the system named is Intestine. Briefly: Biodistribution in mouse intestine at 9.8 MBq, iv after 6 to 96 mins by PET/CT analysis. The note with it: in vivo. The format is ADME, organism-based. The method in brief: as §2
Data set [9] concerns Blood. As to the kind of experiment: Biodistribution in mouse blood at 9.8 MBq, iv up to 30 mins by PET/CT analysis. The note with it: in vivo, 0.5 h. In kind it is ADME, organism-based. Summed up:
as §2

Data set [10] has as its system Mus musculus. As to the kind of experiment: Biodistribution in mouse urinary bladder at 9.8 MBq, iv after 6 to 96 mins by PET/CT analysis. The format is ADME, organism-based. The note with it: in vivo. Summed up:
as §2

The subject of data set [11] is Mus musculus. Briefly: Biodistribution in mouse gall bladder at 9.8 MBq, iv after 6 to 96 mins by PET/CT analysis. In kind it is ADME, organism-based. To be noted: in vivo. Summed up:
as §2

Data set [12] relates to Heart. Briefly: Biodistribution in mouse heart at 9.8 MBq, iv after 36 seconds by PET/CT analysis. The format is ADME, organism-based. The note with it: in vivo, 0.01 h. The method in brief:
as §2

As usually defined, the IC50 is the midpoint of a concentration-inhibition curve.

The source made the active and inactive calls. The rule behind the calls is not given here.

Turning to `COC[C@@H]1CCCN1S(=O)(=O)c1ccc2c(c1)C(=O)C(=O)N2CC[C@@H](O)CO`, the figures for the IC50 in data set [1] and in [4] were 187 nM and 128 nM, respectively. Further, the inhibition result in data set [2] and in data set [3] was “Active” in each case.

For `COC[C@@H]1CCCN1S(=O)(=O)c1ccc2c(c1)C(=O)C(=O)N2CC[C@@H](O)CF`, the IC50 was found to be 25.9 nM in [1] and 296 nM in data set [4]. In addition, the inhibition entry in data set [2] and in [3] was “Active” in each case.

Consider `COC[C@@H]1CCCN1S(=O)(=O)c1ccc2c(c1)C(=O)C(=O)N2CC[C@H](F)CO`, for which the IC50 in [1] is 11.8 nM; in data set [4], 0.951 nM. Further, the inhibition result in data set [2] and in data set [3] was “Active” throughout.

For the compound `COC[C@@H]1CCCN1S(=O)(=O)c1ccc2c(c1)C(=O)C(=O)N2CC[C@H](O)CF`, the half-maximal inhibitory concentration (IC50) in [1] came out at 23.3 nM; in data set [4] it was 27 nM. Besides, the inhibition result in data set [2] and in [3] was “Active” each time.

Regarding `COC[C@@H]1CCCN1S(=O)(=O)c1ccc2c(c1)C(=O)C(=O)N2CC[C@H](O)CO`, the IC50 is 106 nM in data set [1] and 103 nM in data set [4]. Further, the inhibition result in data set [2] and in data set [3] was “Active” throughout.

`COC[C@@H]1CCCN1S(=O)(=O)c1ccc2c(c1)C(=O)C(=O)N2CC[C@@H](O)C[18F]`: the Drug uptake is reported as 3 %ID/ml in data set [5]; 12 %ID/ml in data set [6]; 5.2 %ID/ml in data set [7]; “Active” in data set [8]; “Active” in data set [9]; “Active” in data set [10]. In addition, the Drug uptake entry in [11] was “Active”; in [12], 3.6 %ID/ml.

On to `COC[C@@H]1CCCN1S(=O)(=O)c1ccc2c(c1)C(=O)C(=O)N2CC[C@@H](F)CO`, for which the results for the IC50 in data set [1] and in [4] were 56 nM and 71 nM, respectively. The inhibition result in data set [2] and in data set [3] was “Active” in each case.
